Molecules are shown by their SMILES. Activity calls are given as the source filed them. The calls are words filed in the database; no cut-off is given here.

Series [1] in a line: Solubility of the compound in DMEM media. Format: physicochemical.
Series [2] deals with A549. Kind of series: Inhibition of TNFalpha-induced NFkappaB in human A549 cells assessed as residual enzyme activity at 50 uM incubated for 30 mins prior to TNFalpha-induction measured after 7 hrs by luciferase reporter gene assay relative to control. Format: cell-based. In short, it runs like this: (§1)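 A549 human lung cells stably carry a luciferase reporter driven by six tandem consensus NF-κB sites. Signaling was induced with TNF-α, and compound was added at 100, 50 or 10 μM. Luciferase activity is expressed relative to the induced, DMSO-treated control, set at 100%. Mean ± SD reported.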
In general terms: In a reporter assay the amount or activity of a reporter protein is the signal.

Series [3] in a line: Selectivity index, ratio of IC50 for human RWPE1 cells to IC50 for human DU145 cells. The class given is functional.
The test system of series [4] is DU-145. Briefly: Inhibition of NFkappaB in human DU145 cells assessed as inhibition of TNFalpha-induced IL8 mRNA production at 33 uM by RT-PCR analysis. Format: cell-based. The method in brief: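 DU-145 cells were dosed with compound (100 or 33 μM) or DMSO vehicle, then induced with TNF-α. IL-8 mRNA was analysed by semiquantitative RT-PCR, with GAPDH as reference. Noninduced and induced cells served as controls.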

Series [5] deals with DU-145. Kind of series: Cytotoxicity against human DU145 cells after 48 hrs by alamar blue assay. Format: functional, cell-based. In short, it runs like this:
(§2)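 Viability read by Alamar Blue staining after 48 h exposure to a range of concentrations. Vero (African green monkey kidney epithelial), RWPE-1, DU-145 and CCRF-CEM human cells were used. IC50 is reported as mean ± SD.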
Background: Resazurin is reduced to fluorescent resorufin, in cell work by metabolically active cells.

Series [6] can be described thus: Cytotoxicity against human RWPE1 cells after 48 hrs by alamar blue assay. The note with it: RWPE-1, 48 h. The class given is cell-based. In short, it runs like this:
as §2

Series [7] has as its system CCRF-CEM. Briefly: Partial inhibition of IkappaB in human CCRF-CEM cells assessed as inhibition of PMA-induced NFkappaB p65 nuclear translocation at 25 uM incubated for 12 hrs prior to TNFalpha-induction measured after 4 hrs by Western blot analysis. Format: cell-based.
The subject of series [8] is DU-145. Kind of series: Ratio of cryptocaryone IC50 to compound IC50 for human DU145 cells. The class given is functional.
The test system of series [9] is CCRF-CEM. Kind of series: Cytotoxicity against human CCRF-CEM cells after 48 hrs by alamar blue assay. Format: functional, cell-based. The method in brief: as §2
In series [10] the test system is CCRF-CEM. Kind of series: Inhibition of IkappaB in human CCRF-CEM cells assessed as inhibition of PMA-induced NFkappaB p65 nuclear translocation at 100 uM incubated for 12 hrs prior to TNFalpha-induction measured after 4 hrs by Western blot analysis. Format: cell-based. A general note: Immunoblotting shows a protein as a band on a membrane.
The subject of another series is Vero. Briefly: Cytotoxicity against african green monkey Vero cells after 48 hrs by alamar blue assay. Format: cell-based. The note with it: Chlorocebus sabaeus. In short, it runs like this: as §2
The test system of series [11] is DU-145. Briefly: Partial inhibition of IkappaB in human DU145 cells assessed as inhibition of TNFalpha-induced NFkappaB p65 nuclear translocation at 25 uM incubated for 14 hrs prior to TNFalpha-induction measured after 2 hrs by Western blot analysis. The class given is cell-based.
Series [12] has as its system DU-145. Kind of series: Inhibition of NFkappaB in human DU145 cells assessed as inhibition of TNFalpha-induced IL8 protein production at 33 uM by ELISA. Format: cell-based. In short, it runs like this:
(§3)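 DU-145 cells were dosed with compound (100 or 33 μM) or DMSO vehicle, then NF-κB was induced with TNF-α. Secreted IL-8 in the culture medium was quantified by ELISA, with noninduced and induced controls. Mean ± SEM reported.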

The subject of series [13] is A549. Briefly: Inhibition of TNFalpha-induced NFkappaB in human A549 cells assessed as residual enzyme activity at 100 uM incubated for 30 mins prior to TNFalpha-induction measured after 7 hrs by luciferase reporter gene assay relative to control. The class given is cell-based. The method in brief:
as §1

Series [14] has as its system DU-145. Kind of series: Inhibition of IkappaB in human DU145 cells assessed as inhibition of TNFalpha-induced NFkappaB p65 nuclear translocation at 100 uM incubated for 14 hrs prior to TNFalpha-induction measured after 2 hrs by Western blot analysis. The class given is cell-based.
Series [15] deals with A549. Briefly: Cytotoxicity against human TNFalpha-induced A549 cells assessed as decrease in cell viability at 50 uM incubated for 30 mins prior to TNFalpha-induction measured after 7 hrs by alamar blue staining relative to control. The class given is cell-based. The note with it: a549, 7 h.
The test system of series [16] is A549. Briefly: Inhibition of TNFalpha-induced NFkappaB in human A549 cells assessed as residual enzyme activity at 10 uM incubated for 30 mins prior to TNFalpha-induction measured after 7 hrs by luciferase reporter gene assay relative to control. Format: cell-based. In short, it runs like this: as §1
The subject of series [17] is DU-145. Kind of series: Inhibition of NFkappaB in human DU145 cells assessed as TNFalpha-induced IL8 protein level at 100 uM by ELISA. The class given is cell-based. In short, it runs like this: as §3

As for `CO[C@@]12C=C(Br)C(=O)C[C@@H]1/C(=C(/OC(C)=O)c1ccccc1)CC2` (racemic), in series [1], the solubility result is “Insoluble”.

Regarding `CC(=O)O/C(=C1\CO[C@]2(C)C=CC(=O)C[C@H]12)c1ccccc1` (racemic), the Activity in the series on A549 [2] was determined as 61.6%; in the series with DU-145 [12], 3480 pg/mL; in the series with A549 [13], 33.9%; in the series with A549 [15] it was 10%; in the series on A549 [16], 90.9%. In addition, the results for the “Ratio IC50” value (in [3]; in the series with DU-145 [8]) were 0.44 and 15, respectively. Further, the inhibition entry in the series with DU-145 [4], in the series with CCRF-CEM [7], with CCRF-CEM [10], in the series with DU-145 [11] and with DU-145 [14] was “Active” each time. The IC50 in the series on DU-145 [5] (Homo sapiens, DU-145, 48 h) is 33.7 µM; in series [6] it was 14.8 µM; with CCRF-CEM [9] (Homo sapiens, CCRF-CEM, 48 h) it was 26.4 µM; with Vero, greater than 500 µM.

With `CC(=O)O/C(=C1\CO[C@]2(C)CCC(=O)C[C@H]12)c1ccccc1` (racemic), the Activity in the series on A549 [2] amounted to 94.4%; with A549 [13], 76.1%; with DU-145 [17], 4900 pg/mL; in the series with A549 [16], 109%. For the same compound, the IC50 is greater than 500 µM in the series on DU-145 [5] (Homo sapiens, DU-145, 48 h); greater than 500 µM in [6]; greater than 500 µM in the series with CCRF-CEM [9] (Homo sapiens, CCRF-CEM, 48 h); greater than 500 µM in the series on Vero.

For the compound `CC(=O)O/C(C)=C1\CO[C@]2(C)C=C(Br)C(=O)C[C@H]12` (racemic), the inhibition entry with A549 [2], in the series with A549 [13] and in the series on A549 [16] was “inactive” in each case.

With `CC(=O)O/C(C)=C1\CO[C@]2(C)C=C(Br)[C@H](O)C[C@H]12` (racemic), the inhibition entry in the series on A549 [2], in the series with A549 [13] and with A549 [16] was “inactive” in each case.

For the compound `CC(=O)O/C(C)=C1\CO[C@]2(C)C=C(C)C(=O)C[C@H]12` (racemic), the inhibition entry with A549 [2], in the series with A549 [13] and in the series on A549 [16] was “inactive” throughout.

For the compound `CC(=O)O/C(C)=C1\CO[C@]2(C)C=CC(=O)C[C@]12C` (racemic), the inhibition result in the series with A549 [2], with A549 [13] and with A549 [16] was “inactive” each time.

For `CC(=O)[C@H]1CO[C@]2(C)C=C(c3ccccc3)[C@H](O)C[C@H]12` (racemic), the inhibition entry in the series on A549 [2], with A549 [13] and in the series on A549 [16] was “inactive” throughout.

As to `CC(=O)O/C(C)=C1\CO[C@]2(c3ccccc3)C=CC(=O)C[C@H]12` (racemic; form 1) [listing 1 of 2 here], the “Ratio IC50” value is reported as 2.75 in series [3] and 15 in the series on DU-145 [8]. Besides, the IC50 with DU-145 [5] (Homo sapiens, DU-145, 48 h) was 35.9 µM; in series [6] it was 98.8 µM; with CCRF-CEM [9] (ccrf-cem) it was 26.4 µM; in the series with Vero, greater than 500 µM. In the series on A549 [15], the Activity was 5%.

As to `CC(=O)O/C(C)=C1\CO[C@]2(c3ccccc3)C=CC(=O)C[C@H]12` (racemic; form 1) [listing 2 of 2 here], the Activity with A549 [2] was 36.2%; in the series on DU-145 [12], 2970 pg/mL; in the series with A549 [13], 17.3%; with A549 [16], 93.7%. Besides, the inhibition result in the series with DU-145 [4], in the series on CCRF-CEM [7], with CCRF-CEM [10], in the series with DU-145 [11] and in the series with DU-145 [14] was “Active” each time.

With `CC(=O)O/C(C)=C1\CO[C@]2(c3ccccc3)C=CC(=O)C[C@H]12` (racemic; form 2) [listing 1 of 2 here], the IC50 in the series with DU-145 [5] (du-145) was 46 µM; in the series on CCRF-CEM [9] (Homo sapiens, CCRF-CEM, 48 h) it was 19 µM.

`CC(=O)O/C(C)=C1\CO[C@]2(c3ccccc3)C=CC(=O)C[C@H]12` (racemic; form 2) [listing 2 of 2 here]: in the series on A549 [2], the Activity is 18%.

As to `O=C1C[C@@H]2/C(=C(O)\C=C\c3ccccc3)C(=O)C=C[C@@H]2O1` [CRYPTOCARYONE], half-maximal inhibition with DU-145 [5] (Homo sapiens, DU-145, 48 h) (IC50) required 2.3 µM.

The IC50 is the concentration that inhibits the measured activity by half.

The record behind these values is ChEMBL document CHEMBL2086271, “Bicyclic Cyclohexenones as Inhibitors of NF-κB Signaling” (ACS Med Chem Lett, 2012).
